Laboratory results reported in article PMC2926617 (Nucleic Acids Research, 2010).
Read-outs that look alike come from different tables or passages of the source.

B1: CarS antirepressor (natural protein, Myxococcus xanthus, UniProt Q06911 1-111, looked up)
chain: MIQDPSLIICHDVDGAPVRIGAKVKVVPHSEDGTISQRFLGQTGIVVGLVFDDPATQYPDDPLIQVLVEGLGEDLFFPEELELAPEWARNRIAQHRQAVRTGGRSSLERLP
B3: CarANt, N-terminal DNA-binding domain of CarA (domain or fragment, Myxococcus xanthus)
chain: MTLRIRTIARMTGIREATLRAWERRYGFPRPLRSEGNNYRVYSREEVEAVRRVARLIQEEGLSVSEAIAQVKTEPPRE

Tests used:
[1] = biological target: T1, CarS (Myxococcus xanthus, UniProt Q06911); experiment: ITC titration with CarS; type: binding
T1 sequence (Q06911 1-111): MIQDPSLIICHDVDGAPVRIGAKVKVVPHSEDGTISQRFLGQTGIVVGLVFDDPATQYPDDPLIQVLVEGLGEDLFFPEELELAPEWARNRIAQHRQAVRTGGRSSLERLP

[2] = biological target: B3; experiment: ITC
[3] = biological target: P02, CarA α2 peptide (α2 only) (Myxococcus xanthus); experiment: ITC
[4] = biological target: P01, CarA α2 peptide (α2 segment plus the subsequent eight C-terminal residues) (Myxococcus xanthus); experiment: ITC
[5] = biological target: CHP01, CarHNt peptide equivalent to P01 (Myxococcus xanthus); experiment: ITC
[6] = tested on: CarA or CarH N-terminal domain; settings: cited from earlier work
[7] = biological target: P01, CarA α2 peptide (α2 segment plus the subsequent eight C-terminal residues) (Myxococcus xanthus); experiment: ITC; remark: listed apart in the source
[8] = biological target: P01, CarA α2 peptide (α2 segment plus the subsequent eight C-terminal residues) (Myxococcus xanthus); experiment: ITC; remark: listed apart in the source
[9] = biological target: P01, CarA α2 peptide (α2 segment plus the subsequent eight C-terminal residues) (Myxococcus xanthus); experiment: ITC; remark: listed apart in the source
[10] = biological target: B1; experiment: ITC
[11] = tested on: CarANt; experiment: Analytical gel filtration, complex formation with CarANt; type: binding, Myxococcus xanthus
Summary of the method: (§1)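 Superdex200 analytical size-exclusion HPLC in 50 mM phosphate pH 7.5, 2 mM β-mercaptoethanol and the required NaCl. Samples were 10–50 µM pure protein, or CarNt or CarHNt mixed with CarS or variant at equivalent concentrations. Flow was 0.4 ml/min with detection at 280, 235 and 220 nm. Peak fractions were identified by SDS–PAGE. Mr was taken from elution volume via log Mr = 7.64 – 0.209 Ve.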

[12] = Analytical gel filtration of pure proteins; type: physicochemical; settings: Superdex200, 50 mM phosphate pH 7.5, 2 mM β-mercaptoethanol
Summary of the method: as §1

[13] = tested on: CarA; experiment: Yeast two-hybrid interaction with CarA; type: cell-based, Myxococcus xanthus; settings: 30°C
Summary of the method: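 Yeast EGY48 carrying lacZ reporter pSH18-34 was cotransformed (lithium acetate) with LexA–CarA and B42–CarS or variant fusions. Equal-density cultures were spotted on galactose or glucose (basal fusion expression) plates with leucine, grown 1 day at 30°C, then overlaid with X-Gal agarose for 2–3 h (Gal) or ≥7 h (Glu). Interaction was scored by blue colour; single-hybrid cells served as controls.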

[14] = biological target: T1, CarS; experiment: Analytical gel filtration, complex formation with CarS; type: binding; settings: Superdex200, pH 7.5, mixture with CarS
Summary of the method: as §1

[15] = biological target: T1, CarS; settings: cited from earlier work

With Ac-GVRVELIRAWERRYGVLTPRRTP-NH2 [CHP01] as the molecule, how does the Kd [1] read?
The Kd was 690 ± 140 nM.

And the “ITC heat change / binding” value ([1]; ITC with CarS, pH 7.5)?
Its value is “bind tightly to CarS, but with a KD somewhat higher than for P01”.

And the “N (binding stoichiometry)” value ([1]; ITC, CarS, 25 °C, pH 7.5, 100 mM NaCl, 50 mM phosphate, 2 mM β-mercaptoethanol, 0.05% sodium azide, 20 µM CarANt or peptide titrated with 0.22 mM CarS, average of at least two independent titrations)?
Its value is 0.91 ± 0.01.

And the ΔH ([1]; ITC, CarS, 25 °C, pH 7.5, 100 mM NaCl, 50 mM phosphate, average of at least two independent titrations)?
The ΔH was −7.15 ± 0.17 kcalmol^−1.

With B1 as the molecule, how does the dH [2] read?
The dH was -9.24 ± 0.02 kcalmol^−1.

And the “stoichiometry N” value [2]?
Its value is 0.94 ± 0.01.

What about the Kd [3] of the same molecule?
The Kd was 300 nM.

What about the dH [3] of the same molecule?
The dH was -12 kcalmol^−1.

And the stoichiometry N [3]?
Its stoichiometry N is 1.07.

What about the Kd [4] of the same molecule?
The Kd was 150 nM.

What about the dH [4] of the same molecule?
Its dH is -11.7 kcalmol^−1.

What about the stoichiometry N [4] of the same molecule?
The stoichiometry N was 0.93.

And the Kd [5]?
Its Kd is 690 nM.

And the dH [5]?
Its dH is -7.15 kcalmol^−1.

What about the stoichiometry N [5] of the same molecule?
The stoichiometry N was 0.91.

B2: CarS1, functional truncated form of CarS (lacking the last 25 residues) (domain or fragment)
chain: MIQDPSLIICHDVDGAPVRIGAKVKVVPHSEDGTISQRFLGQTGIVVGLVFDDPATQYPDDPLIQVLVEGLGEDLFFPEELELAPE
For B2, which Complex formation stoichiometry [6] is on record?
Its Complex formation stoichiometry is “forms a 1:1 complex”.

And the Kd [7]?
Its Kd is 200 nM.

What about the dH [7] of the same molecule?
Its dH is -10.9 kcalmol^−1.

And the stoichiometry N [7]?
The stoichiometry N was 0.89.

And the Kd [8]?
Its Kd is 270 nM.

And the dH [8]?
The dH was -14.4 kcalmol^−1.

And the stoichiometry N [8]?
Its stoichiometry N is 0.89.

What about the Kd [3] of the same molecule?
The Kd was 490 nM.

What about the dH [3] of the same molecule?
Its dH is -7.6 kcalmol^−1.

And the stoichiometry N [3]?
Its stoichiometry N is 0.97.

And the Kd [4]?
Its Kd is 150 nM.

And the dH [4]?
The dH was -8.46 kcalmol^−1.

What about the stoichiometry N [4] of the same molecule?
Its stoichiometry N is 0.92.

What about the Kd [9] of the same molecule?
The Kd was 175 nM.

What about the dH [9] of the same molecule?
The dH was -5.7 kcalmol^−1.

What about the stoichiometry N [9] of the same molecule?
Its stoichiometry N is 0.93.

Which Kd [10] does the source give for B3 here?
The Kd was 12 ± 3 nM.

B4: CarS: antirepressor of Myxococcus xanthus (protein)
chain: MIQDPSLIICHDVDGAPVRIGAKVKVVPHSEDGTISQRFLGQTGIVVGLVFDDPATQYPDDPLIQVLVEGLGEDLFFPEELELAPEWARNRIAQHRQAVRTGGRSSLERLP
modifications: left off: H6, end not stated, cleaved
For B4, which “Apparent Mr of complex/peak in mixture with CarANt” value ([11]; Superdex200, 50 mM phosphate pH 7.5, 2 mM β-mercaptoethanol, mixture with CarANt) is on record?
Its value is 30 ± 2 kDa.

What about the “Complex formation with CarANt” value ([11]; Superdex200, pH 7.5, mixture with CarANt) of the same molecule?
Its value is “formed a stable 1:1 complex”.

And the “Apparent Mr of pure protein” value [12]?
Its value is 15.1 ± 0.8 kDa.

And the “Two-hybrid blue color, galactose plates” value ([13]; galactose plates, X-gal overlay)?
Its value is “turned blue within two hours”.

And the “Two-hybrid blue color, glucose plates” value ([13]; glucose plates (basal B42-fusion expression), X-gal 7–24 h)?
Its value is “blue color”.

B5: CarHNt: CarH N-terminal DNA-binding domain (protein)
chain: MAERTYRINIAAELAGVRVELIRAWERRYGVLTPRRTPAGYRAYTDRDVAVLKQLKRLTDEGVAISEAAKLLPQLMEGLE
modifications: left off: H6, end not stated, cleaved
Which results are given for B5?
Apparent Mr of complex with CarS [14]: ≈ 35 kDa; Complex formation with CarS [14]: forms a 1:1 complex

B6: CarA R15 to A: CarA with R15 mutated to A (ref 10) (protein, UniProt Q50899 1-288, looked up, variant R15A)
HTH-type transcriptional …: MTLRIRTIARMTGIAEATLRAWERRYGFPRPLRSEGNNYRVYSREEVEAVRRVARLIQEEGLSVSEAIAQVKTEPPREQPEAERLRERFWSSVGALEGDEVTRVLDDAQTVMDVEAYCDGFLLPLLREMGVRLDVAREHLASALIRQRLRQVYDALSPAPAGPRALLACPSGDHHEGGLLVLGIHLKRKGWRVTMLGADTPAAALQGACVQVRPDVVALSFVRARAPEEFASVLEDALRACAPFPVVVGGLGAREHLKAIFSLGAQYAESSEELVAIWNQVRNAQNRP
Which “Interaction of CarA variant with CarS” value [15] does the source give for B6 here?
The value was “CarS-binding was not impaired”.

B7: R20′ to A: CarA with R20 mutated to A (ref 10) (protein, UniProt Q50899 1-288, looked up, variant R20A)
HTH-type transcriptional …: MTLRIRTIARMTGIREATLAAWERRYGFPRPLRSEGNNYRVYSREEVEAVRRVARLIQEEGLSVSEAIAQVKTEPPREQPEAERLRERFWSSVGALEGDEVTRVLDDAQTVMDVEAYCDGFLLPLLREMGVRLDVAREHLASALIRQRLRQVYDALSPAPAGPRALLACPSGDHHEGGLLVLGIHLKRKGWRVTMLGADTPAAALQGACVQVRPDVVALSFVRARAPEEFASVLEDALRACAPFPVVVGGLGAREHLKAIFSLGAQYAESSEELVAIWNQVRNAQNRP
For B7, which “Interaction of CarA variant with CarS” value [15] is on record?
Its value is “no apparent impairment in interactions with CarS”.
